Compound activity: PubChem, The Scripps Research Institute Molecular Screening Center
Shown are actives, neighbours in structure and some others; about 2.3% of the full set was active somewhere.
RBBP9 inhibitor: human RBBP9 inhibitors, primary screen, biochemical, fluorescence polarization, FP-Rh probe, HTS; Serine hydrolase RBBP9 (Homo sapiens), O75884; recombinant RBBP9; inhibition, % at 7.94 µM; actives 0.2% (n = 220,000); AID 1515, 2009;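 active = inhibition above the campaign mean of all tested compounds plus 3 SD, cut at about 14% in these data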
Target sequence (O75884 whole entry, looked up): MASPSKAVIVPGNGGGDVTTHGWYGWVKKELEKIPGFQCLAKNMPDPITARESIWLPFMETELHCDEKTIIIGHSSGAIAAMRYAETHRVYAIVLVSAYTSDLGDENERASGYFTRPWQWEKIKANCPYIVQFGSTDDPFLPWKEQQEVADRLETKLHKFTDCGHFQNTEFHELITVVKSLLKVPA
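Material: RBBP9 protein. Amount: RBBP9 at 2.5 µM in dispensed solution, before mixing. Schedule: 30 min then 45 min, 25 °C. Medium: Tris buffer pH 8.0, NaCl, Pluronic. Measured by: fluorescence polarization. Measure: percent inhibition from mP, scaled between DMSO and no-protein wells. Replication: one well per compound.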
GSTO1 inh: inhibitors of recombinant GSTO1, primary screen, counter-screen for RBBP9 inhibitor project, biochemical, fluorescence polarization; inhibition, % at 5.96 µM; activity-based probe fluorescence polarization; actives 1.1% (n = 300,000); Glutathione S-transferase omega-1 (Homo sapiens), P78417;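 active = inhibition above the campaign mean inhibition plus 3 SD, cut at about 35% in these data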
Target sequence (P78417 whole entry, looked up): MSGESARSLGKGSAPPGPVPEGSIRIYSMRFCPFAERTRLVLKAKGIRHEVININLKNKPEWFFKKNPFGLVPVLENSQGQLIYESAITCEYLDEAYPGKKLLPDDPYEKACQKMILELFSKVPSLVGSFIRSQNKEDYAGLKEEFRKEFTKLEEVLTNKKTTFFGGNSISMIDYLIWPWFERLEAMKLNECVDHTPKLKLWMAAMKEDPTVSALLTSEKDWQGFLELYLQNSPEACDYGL
PME-1 primary: PME-1 inhibitors via competitive probe labeling, primary screen, biochemical, fluorescence polarization, FP-Rh probe, HTS; Protein phosphatase methylesterase 1 (Homo sapiens), Q9Y570; recombinant PME-1; inhibition, % at 5.9 µM; actives 0.53% (n = 320,000); AID 2130, 2009;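 active = inhibition above the campaign mean of all compounds plus 3 SD, cut at about 26% in these data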;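 also: competitive labeling of PME-1 active site by serine hydrolase directed probe; inhibitors block probe labeling so polarization falls and inhibition rises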
PAD4 inh: human PAD4 inhibitors, primary screen, biochemical, fluorescence polarization, 1536-well format. recombinant PAD4, RCA probe fluorescence polarization. AID 485272, 2010. actives 0.41% (n = 330,000). Protein-arginine deiminase type-4 (Homo sapiens), Q9UM07. inhibition, % at 6.36 µM;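 active = percent inhibition above a cutoff equal to the mean of all tested compounds plus 3 SD, cut at about 15% in these data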
Fam108B inh: mouse Fam108B serine hydrolase inhibitors, primary screen, counter-screen for RBBP9 inhibitor project, biochemical, fluorescence polarization | recombinant Fam108B, FP-Rh probe fluorescence polarization | inhibition, % at 9.51 µM | actives 0.33% (n = 300,000) | AID 1947, 2009;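 active = inhibition above the screen mean inhibition plus 3 SD, computed separately per campaign, cut at about 18% in these data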;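 also: inhibitors lower polarization as less probe binds the enzyme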
PRMT1 FP inh: PRMT1 methyltransferase inhibitors, primary screen, biochemical, fluorescence polarization | Protein arginine N-methyltransferase 1 (Homo sapiens), Q99873 | recombinant PRMT1, activity-based probe fluorescence polarization | inhibition, % at 2.79 µM | actives 1.3% (n = 370,000);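 active = inhibition above about 21% made by adding two undisclosed values, limit read from the data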
Large screens that a line does not name were inactive.

COc1ccc(NC(=O)CSc2nc3nc(-c4cccs4)cc(C(F)(F)F)c3c(=O)[nH]2)c(OC)c1	PME-1 primary 46
COc1ccc2cc(-c3ccccc3)ncc2c1	none (no result: RBBP9 inhibitor)
CCCCOCCCNS(=O)(=O)c1ccccc1	none
O=C(c1ccccc1)C(Sc1ncn[nH]1)c1ccccc1 (centres undefined)	PRMT1 FP inh 23
O=C(OCCN(C1=NS(=O)(=O)c2ccccc21)c1ccc(Cl)cc1)c1ccco1	PME-1 primary 27
O=c1[nH]c2cc3c(cc2cc1CN(Cc1nnnn1CC1CCCO1)C1CCCCC1)OCO3 (centres undefined)	PRMT1 FP inh 23
CCc1nnc(NC(=O)CSc2nc3cccnc3n2Cc2ccccc2)s1	GSTO1 inh 36
O=C(Sc1n[nH]c(=O)[nH]c1=O)c1ccccc1	PRMT1 FP inh 87.6 (no result: RBBP9 inhibitor, GSTO1 inh, PME-1 primary, PAD4 inh, Fam108B inh)
CCOC(=O)C1CCCN(c2ccc(NC(=O)c3snc4c(=O)[nH]c(C)nc34)cc2)C1 (centres undefined)	none
Cc1ccc(NNS(=O)(=O)c2ccc(C)cc2)cc1	PRMT1 FP inh 64
COc1ccc(CCN=CC2=C(O)CC(C)(C)CC2=O)cc1	none
Cc1ccc(-c2csc3ncnc(Nc4ccc(N5CCOCC5)cc4)c23)cc1	none
COc1ccc(N2CCN(C(=O)C3CCN(S(=O)(=O)c4ccc(F)cc4)CC3)CC2)cc1	PME-1 primary 42
COc1ccc(S(=O)(=O)N2CCCCCC2)cc1C(=O)NCCOc1ccc(C)cc1	PME-1 primary 28.0 (no result: RBBP9 inhibitor)
Cc1ccc(NNC(=O)c2ccno2)cc1C	PRMT1 FP inh 23
CN/S(=N/S(=O)(=O)c1ccccc1)c1ccc(C)cc1 (centres undefined)	none
COCCNC(=O)CN(C(=O)CCC(=O)Nc1ccccn1)c1ccc(C)cc1	none (no result: RBBP9 inhibitor)
O=C(CSc1nnc(CNC(=O)c2cccs2)o1)Nc1ccc(Br)cc1	none (no result: RBBP9 inhibitor)
COc1ccc(NC(=O)c2cc(CC(C)C)nc3ccccc23)cc1	none (no result: RBBP9 inhibitor)
COc1cccc(/C=C/c2[nH]c(=O)[nH]c(=O)c2[N+](=O)[O-])c1O	GSTO1 inh 36 (no result: RBBP9 inhibitor)
CCOC(=O)C(=CNc1cc(C)nn1C(C)(C)C)C(=O)OCC	none
CSc1ccccc1OCc1cc(C(=O)N(C)Cc2ccc3nsnc3c2)no1	none (no result: RBBP9 inhibitor)
Cc1ccccc1/C=N/Nc1nc2ccccc2[nH]1	none
O=C(c1ccco1)[C@@H]1[C@@H]2C(=O)N(c3ccc(Br)cc3)C(=O)[C@@H]2C2c3ccccc3C=CN21 (some centres undefined)	PRMT1 FP inh 24.9 (no result: GSTO1 inh, PME-1 primary, PAD4 inh, Fam108B inh)
C=CCn1c(COc2ccc(CC)cc2)nnc1SCC(=O)NC1CCS(=O)(=O)C1 (centres undefined)	none
COc1ccc(C2NC(=O)c3ccccc3N2)cc1OC (centres undefined)	none
COc1ccccc1CCNC(=O)CCSc1nc(-c2ccco2)cc(C(F)(F)F)n1	PRMT1 FP inh 23
Cn1c(SCC(=O)Nc2ccc(C(=O)O)cc2)nnc1-c1ccccn1	none (no result: RBBP9 inhibitor, GSTO1 inh, PME-1 primary, PAD4 inh, Fam108B inh)
CC(C)OC(=O)Nc1ccc(Oc2c(F)c(F)c(F)c(F)c2F)cc1	none
CCOC(=O)c1cc2n(c1/N=C/N(C)C)-c1ccccc1C2=O	PRMT1 FP inh 23.1
CCSC1=N/C(=C\c2ccccc2)C(=O)N1	none
COc1ccc(C2=NOC(C)(c3nnc(-c4ccccc4)o3)C2)cc1 (centres undefined)	none (no result: RBBP9 inhibitor)
Cc1csc(NC(C)c2nc3cc(C(F)(F)F)ccc3n2CCOCCO)n1 (centres undefined)	none (no result: RBBP9 inhibitor)
N/C(=N\S(=O)(=O)c1cc(C(F)(F)F)cc(C(F)(F)F)c1)c1ccc(Cl)cc1	none
C=CCOc1ccccc1C(=O)/C=C1/C(=O)Nc2ccccc21	PRMT1 FP inh 23.3 (no result: RBBP9 inhibitor)
O=C(NCc1ccco1)c1cccc2c1C(=O)c1ccc(/C=C/c3ccccc3)cc1S2(=O)=O	PRMT1 FP inh 29 (no result: RBBP9 inhibitor, GSTO1 inh, PME-1 primary, Fam108B inh)
Cc1cc(Cl)n2c(nc3cc(F)c(F)cc32)c1C#N	none (no result: GSTO1 inh, PME-1 primary, PAD4 inh, Fam108B inh)
COc1ccc(NS(=O)(=O)c2cccc(C(=O)NNC(=O)c3cc(C)oc3C)c2)cc1	none
O=C(O)c1ccc(NC(=O)c2ccc3c(c2)C(=O)N(c2ccccc2)C3=O)cc1	none (no result: RBBP9 inhibitor)
CC(C)(C=O)C1=CC(=O)c2ccccc2C1=O	GSTO1 inh 48.7, PRMT1 FP inh 52.3
COc1cc(C2Nc3cccc4cccc(c34)N2)cc(OC)c1O	PME-1 primary 48.4, Fam108B inh 40.5
CC1CCCCC1NC(=O)NC(=O)CCl (centres undefined)	GSTO1 inh 93.8
COc1ccc(NC(=O)CSc2nnc(-c3ccccc3C)n2N)cc1	PRMT1 FP inh 21
O=C(Nc1ccc(Br)cc1)c1cc([N+](=O)[O-])cc([N+](=O)[O-])c1	none (no result: RBBP9 inhibitor)
Cc1nnc2ccc(-c3ccc(NC(=O)c4ccc(Cl)nc4)cc3)nn12	none (no result: PRMT1 FP inh)
COc1ccc(CCC(C)NC(=O)CCc2ccccc2)c(OC)c1 (centres undefined)	none (no result: RBBP9 inhibitor)
CCOC(=O)N1CC=C2C(C#N)=C(N)C(C#N)(C#N)[C@H](c3cccs3)C2C1 (some centres undefined)	PME-1 primary 31
O=c1c2ccccc2sc2ccc(C#CC3(O)CCCCC3)cc12	none (no result: RBBP9 inhibitor)
C(=N/N1CCN(c2ccccc2)CC1)/c1ccco1	none (no result: RBBP9 inhibitor, GSTO1 inh, PME-1 primary, PAD4 inh, Fam108B inh)
NNC(=O)c1oc2nc(-c3ccccc3)cc(-c3ccccc3)c2c1N	none (no result: RBBP9 inhibitor)
Nc1ccc(S(=O)(=O)Nc2nccs2)cc1N=Nc1ccccc1[N+](=O)[O-]	PRMT1 FP inh 24.7 (no result: RBBP9 inhibitor, GSTO1 inh, PME-1 primary, PAD4 inh, Fam108B inh)
C[C@@H]1O[C@@H](OC2C(O)C(OCCc3ccc(O)c(O)c3)OC(CO)C2OC(=O)/C=C/c2ccc(O)c(O)c2)[C@H](O)[C@H](O)[C@H]1O (some centres undefined)	GSTO1 inh 53.5 (no result: RBBP9 inhibitor, PRMT1 FP inh)
O=C(C1CCN(S(=O)(=O)c2cccc3cccnc23)CC1)N1CCn2c1nc1ccccc12	PME-1 primary 28
CC(=O)CC1(OC(C)=O)C(=O)N(C)c2ccccc21 (centres undefined)	none
O=C1NC(c2ccccc2Cl)Nc2ccccc21 (centres undefined)	none
CCc1ccc(C(=O)CSc2nc3cc(S(=O)(=O)N4CCOCC4)ccc3n2CC)cc1	GSTO1 inh 36
CCOc1ccc(NC(=O)Nc2ccc3c(c2)N(C)C(=O)CS3)cc1	PME-1 primary 33
COC(=O)[C@@]1(Cc2ccc(OC)cc2)[C@H]2c3cc(C(=O)N4CCCC4)n(CCN4CCNC4=O)c3C[C@H]2CN1C(=O)c1ccccc1	none (no result: GSTO1 inh, PME-1 primary, PAD4 inh, Fam108B inh, PRMT1 FP inh)
